Laboratory results as given in ChEMBL document CHEMBL1151956, “Sucutiniranes C-F, cassane-type diterpenes from Bowdichia nitida” (J Nat Prod, 2009).
pIC50: −log10 of the molar value. Calls of active or inactive are those of the source. The calls are words filed in the database; no cut-off is given here.

Experiments:
MCF7 [1] = experiment: Cytotoxicity against human MCF7 cells at 50 uM after 48 hrs by MTT assay; assay type: functional, cell-based
HL-60 [2] = experiment: Cytotoxicity against human HL60 cells at 50 uM after 48 hrs by MTT assay; assay type: functional, cell-based
HCT-116 [3] = experiment: Cytotoxicity against human HCT116 cells at 50 uM after 48 hrs by MTT assay; assay type: functional, cell-based
Plasmodium falciparum = experiment: Antiplasmodial activity against Plasmodium falciparum 3D7; assay type: functional, organism-based
HL-60 [4] = experiment: Cytotoxicity against human HL60 cells after 48 hrs by MTT assay; assay type: functional, cell-based; conditions: HL-60, 48 h
Outline: (§1)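 Cells seeded in 96-well plates, HL-60 at 1 × 10^4 cells/well and HCT-116 and MCF-7 at 5 × 10^3 cells/well, then preincubated 24 h at 37 °C in humidified 5% CO2. Compounds were added at graded concentrations and incubated for 48 h at 37 °C. MTT (5 mg/mL) was added for 2 h, and formazan was dissolved in 10% SDS/0.01 N HCl. Absorbance was read at 550 and 700 nm. Triplicate wells were used, and IC50 was taken from percent living cells versus controls.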

MCF7 [5] = experiment: Cytotoxicity against human MCF7 cells after 48 hrs by MTT assay; assay type: functional, cell-based; conditions: MCF7, 48 h; outline: as §1
HCT-116 [6] = experiment: Cytotoxicity against human HCT116 cells after 48 hrs by MTT assay; assay type: functional, cell-based; conditions: HCT-116, 48 h; outline: as §1

| Structure (SMILES) | Activity (MCF7 [1]) | Activity (HL-60 [2]) | Activity (HCT-116 [3]) | Activity (Plasmodium falciparum) | pIC50 (HL-60 [4]) | pIC50 (MCF7 [5]) | pIC50 (HCT-116 [6]) |
| --- | --- | --- | --- | --- | --- | --- | --- |
| CC(=O)O[C@H]1Cc2c(cc3occc3c2C)[C@@]2(C)CCCC(C)(C)[C@H]12 | inactive | inactive | inactive | inactive | – | – | – |
| Cc1c2c(cc3occc13)[C@@]1(C)CCCC(C)(C)[C@@H]1C=C2 | inactive | inactive | inactive | inactive | – | – | – |
| CC(=O)O[C@H]1C[C@H]2[C@@H](C)C3=CC(=O)O[C@@H]3C[C@@H]2[C@@]2(C)CCCC(C)(C)[C@H]12 [12-DEOXY-SUCUTINIRANE A] | – | – | – | – | 4.49 | – | – |
| CC(=O)O[C@H]1C[C@H]2[C@@H](C)C3=CC(=O)O[C@]3(O)C[C@@H]2[C@@]2(C)CCCC(C)(C)[C@H]12 [SUCUTINIRANE A] | – | – | – | – | 4.85 | – | – |
| CC(=O)O[C@H]1[C@H](O)[C@H]2[C@@H](C)c3ccoc3C[C@@H]2[C@@]2(C)CCCC(C)(C)[C@H]12 [Sucutinirane E] | – | – | – | inactive | 4.92 | 4.46 | 4.44 |
| CC(=O)O[C@H]1[C@H](O)[C@H]2C(C)(C)CCC[C@]2(C)[C@H]2Cc3occc3[C@H](C)[C@H]12 [Sucutinirane F] | – | – | – | inactive | 5.12 | 4.74 | 4.52 |
